Screening data from PubChem.
SENP6 block – SENP6 protease inhibitors, primary screen, biochemical, luminescence, uHTS | Recombinant SENP6 catalytic domain, aminoluciferin luminescence | Sentrin-specific protease 6 (Homo sapiens), Q9GZR1 | 330,000 compounds, 1.8% hits | inhibition, % at 10 µM;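 active means inhibition above about 50% at the single tested dose, limit read from the data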
SENP8 block-1 – SENP8 protease inhibitors, primary screen, biochemical, luminescence. purified SENP8, Z-RLRGG-aminoluciferin cleavage. inhibition, % at 10 µM. 330,000 compounds, 1.2% hits; in the data active means inhibition above about 50%
SENP1 inh – human SENP1 catalytic domain inhibitors, primary screen, biochemical, FRET, uHTS; Sentrin-specific protease 1 (Homo sapiens), Q9P0U3; recombinant SENP1 catalytic domain, CyPet-SUMO1-YPet FRET cleavage; inhibition, % at 10 µM; 360,000 compounds, 0.21% hits;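 active means inhibition at least 30% at 10 µM, raw YFP signal under a set limit, fluorescence ratio 0.5 to 1.5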
Target sequence (Q9P0U3 419-644 limits assumed): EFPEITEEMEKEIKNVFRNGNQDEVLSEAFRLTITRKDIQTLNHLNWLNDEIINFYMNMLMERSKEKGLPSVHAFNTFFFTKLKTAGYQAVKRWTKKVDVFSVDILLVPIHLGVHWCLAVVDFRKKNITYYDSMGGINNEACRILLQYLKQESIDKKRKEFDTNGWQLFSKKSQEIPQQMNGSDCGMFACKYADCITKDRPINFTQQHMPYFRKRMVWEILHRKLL
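Controls: no-enzyme wells low, DMSO-plus-enzyme wells high control. Test system: human recombinant His6-tagged SENP1 catalytic domain enzyme. Reagent: SFCypet-SUMO1-SFYpet FRET protein substrate, 25 nM final. Doses: one dose per compound, 10 µM, 0.5% DMSO. Detection: FRET, CFP and YFP emission. Timing: 50 min reaction at room temperature.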
Platelet DG rel – inhibitors of platelet dense granule secretion, primary screen, cell-based, MLPCN, human platelets; human platelet-rich plasma, SFLLRN dense granule ATP release, luminescence; inhibition, %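 (compounds screened at 7.5 µM in platelet-rich plasma)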; 300,000 compounds, 0.22% hits;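 active means mean replicate score, as percent of positive control, at or above 50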
SENP7 inh – SENP7 protease inhibitors, primary screen, biochemical, luminescence, uHTS. recombinant SENP7, Z-RLRGG-aminoluciferin luminescence, 40 min. inhibition, % at 5 µM. 330,000 compounds, 1.5% hits. AID 434973, 2010;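 active means inhibition above about 50% at the single test dose, limit read from the data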
SENP8 block-2 – human SENP8 protease inhibitors, primary screen, biochemical, fluorescence, Nedd8 protein substrate, uHTS; Sentrin-specific protease 8 (Homo sapiens), Q96LD8; recombinant SENP8; inhibition, % at 20 µM; 360,000 compounds, 0.64% hits; AID 602440, 2012; in the data active means inhibition mostly above about 40%, no sharp cut-off; inactive means mostly below about 27%
SENP8 confirm – SENP8 protease inhibitors, retest, confirmation, biochemical, luminescence, single concentration | inhibition, % at 12.5 µM | 6,200 compounds, 40% hits | Recombinant SENP8, Z-RLRGG-aminoluciferin luminescence, 60 min | shares compounds with SENP7 inh;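 active means mean inhibition across replicates above about 50%, limit read from the data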
SENP6 confirm – SENP6 protease inhibitors, confirmation, biochemical, luminescence, single concentration; shares compounds with SENP7 inh; recombinant SENP6, Z-RLRGG-aminoluciferin luminescence; inhibition, % at 12.5 µM; 6,200 compounds, 58% hits
SENP7 confirm – SENP7 protease inhibitors, retest, confirmation, biochemical, luminescence, single concentration | recombinant SENP7, Z-RLRGG-aminoluciferin luminescence, 40 min | shares compounds with SENP7 inh | AID 488917, 2010 | inhibition, % at 12.5 µM | 6,200 compounds, 69% hits
Casp3 select – caspase-3 protease inhibitors, confirmation, selectivity assay for SENP inhibitor project, biochemical, single concentration; purified caspase-3, Z-DEVD-aminoluciferin luminescence, 60 min; shares compounds with SENP7 inh; inhibition, % at 12.5 µM; 6,200 compounds, 60% hits;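 active means mean inhibition above about 50%, limit read from the data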
Target sequence (P42574 28-227 limits assumed): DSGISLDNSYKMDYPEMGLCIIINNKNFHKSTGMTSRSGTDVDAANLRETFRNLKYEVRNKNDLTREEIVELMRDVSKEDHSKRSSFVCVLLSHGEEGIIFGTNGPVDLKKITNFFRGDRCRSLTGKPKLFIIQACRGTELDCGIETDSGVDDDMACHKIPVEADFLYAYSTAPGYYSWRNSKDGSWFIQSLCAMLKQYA
SENP luc ctr – luminescence interference (SENP counter-screen) | shares compounds with SENP7 inh | Pre-incubated SENP8/Z-RLRGG-aminoluciferin, luciferase luminescence interference | inhibition, % at 12.5 µM | 6,200 compounds, 39% hits;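 active means mean inhibition above about 50% when retested at one dose, limit read from the data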
Numbers stand for hits; – = inactive; · = no result given. Only some compounds are listed: those with a hit (about 2.6% of all), similar ones and a draw of the others.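 How the source made its calls, unless noted: active means mean inhibition above about 50% in the one-dose retest (limit read from the data); inactive means the rest.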

SMILES	SENP6 block	SENP8 block-1	SENP1 inh	Platelet DG rel	SENP7 inh	SENP8 block-2	SENP8 confirm	SENP6 confirm	SENP7 confirm	Casp3 select	SENP luc ctr
O=C(NCc1cc2ccccc2[nH]1)c1ccccc1F	–	–	–	–	–	–	·	·	·	·	·
O=[N+]([O-])c1c(NCCCO)cc(Sc2nc3ccccc3s2)c2nonc12	82	91	–	–	80	–	–	–	–	–	–
CCOc1ccc(/C=C/C(=O)Oc2ccccc2)cc1	–	–	–	–	58.6	–	–	–	–	–	–
O=C(Nc1ccc(Cl)cc1)Nc1ccccc1C(=O)O	95	96	–	53	100	–	–	101	104	99	–
CN=C1S/C(=C\c2ccc(N3CCOCC3)c(F)c2)C(=O)N1C	–	–	–	–	–	–	·	·	·	·	·
c1cc2nnnn2nc1N1CCCCCC1	–	–	–	–	–	–	·	·	·	·	·
CCOc1ccc(NC(=O)CCC(=O)NNC(=O)COc2ccccc2C)cc1	–	–	–	–	–	–	·	·	·	·	·
CN(CCOc1ccc(Cl)cc1)C(=O)CN1C(=O)NC2(CCCCC2)C1=O	–	–	–	–	–	–	·	·	·	·	·
Clc1cccc(-c2ccc(-c3nc4ccccn4c3NCc3ccccc3)cc2)c1	–	64.8	–	·	53.4	–	–	–	71.1	–	–
O=C(OCC(=O)N1CCOCC1)c1cccc(S(=O)(=O)Nc2ccc(F)cc2)c1	–	–	–	·	–	–	·	·	·	·	·
Cc1ccc(C(=O)N/N=C\c2ccc([N+](=O)[O-])s2)cn1	–	–	–	–	–	–	·	·	·	·	·
COc1cccc2c1C(=O)c1c(O)c3c(c(O)c1C2=O)CC(O)(C(C)=O)CC3OC1CC(O)C(O)C(C)O1 (stereo not given)	·	·	–	·	·	50	·	·	·	·	·
CCOC(=O)c1cnc2c(C(=O)OCC)cnn2c1N	–	–	–	–	–	–	·	·	·	·	·
Cc1ccccc1-c1cnc(C(O)c2ccc(C(C)(C)C)cc2)[nH]1 (stereo not given)	·	·	–	·	·	–	·	·	·	·	·
COc1cccc(OCc2ccc(Cl)cc2)c1C#N	91	93	–	–	97	–	84	96	100	88	–
Nc1cc2c3c(cccc3c1)C(=O)N(CCN1CCCC1)C2=O	·	·	–	–	·	–	·	·	·	·	·
CCOC(=O)c1sc(NC(=O)c2ccc(C)o2)nc1C	70	64	–	–	–	–	–	74	91	84	–
C=CCC[C@H](Cc1ccc(F)cc1)C(=O)OC[C@@H](NC(=O)[C@@H](CC=C)CC(=O)N(CCO)Cc1ccccc1)C(C)(C)C	–	–	–	·	–	–	·	·	·	·	·
Cc1cccc(-c2cc3nc(-c4ccccc4)cc(=O)n3[nH]2)c1	89	88	–	–	51	–	–	74	–	–	–
c1ccc(-c2noc(-c3ccc4ccccc4c3)n2)nc1	97	96	–	–	100	–	94	99	101	97	60
N#CC(c1ccc(N)cc1)C(CC(=O)c1ccccc1)c1ccccc1 (stereo not given)	·	·	–	·	·	–	·	·	·	·	·
c1ccc2c(Nc3nnc(-c4ccncc4)s3)cccc2c1	61.1	–	–	–	–	–	–	51.4	81.1	–	–
